# Data published in PubChem BioAssay AID623869 (Vanderbilt High Throughput Screening Facility, 2012).
# About 75 (4%) of roughly 2,100 compounds were called active.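 The calls were made as follows: active = calcium fluorescence trace judged by eye to show a response, as agonist, enhancer of the glutamate response, or inhibitor; inactive = trace judged by eye to show no response.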 The entries come from a sample that favours actives as a whole.
# Target: Metabotropic glutamate receptor 8 (Rattus norvegicus) (UniProt P70579)
# Test: mGlu8-mediated intracellular calcium response modulators – cell-based, HEK293 rmGlu8, Gqi9 chimera, Fluo-4 calcium, counter-screen for GIRK activator project, confirmation (AID 623869)
# Settings: HEK293 rmGlu8/Gqi9 calcium flux, Fluo-4 fluorescence; glutamate at EC20 added after compound
# Outline: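 Material: rat mGlu8 HEK-293 cells with transient Gqi9; medium: HEPES-buffered HBSS, pH 7.4; reagent: EC20 glutamate; dosing: one dose, 20 µM addition solution, 0.2% DMSO; incubation: compound 4 min before glutamate, then 2 min recording; measured by: Fluo-4 calcium fluorescence, 1 Hz; evaluation: F/F0 fluorescence traces judged visually for each well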
# Chain of Metabotropic glutamate receptor 8 (Rattus norvegicus) (P70579 whole entry, looked up): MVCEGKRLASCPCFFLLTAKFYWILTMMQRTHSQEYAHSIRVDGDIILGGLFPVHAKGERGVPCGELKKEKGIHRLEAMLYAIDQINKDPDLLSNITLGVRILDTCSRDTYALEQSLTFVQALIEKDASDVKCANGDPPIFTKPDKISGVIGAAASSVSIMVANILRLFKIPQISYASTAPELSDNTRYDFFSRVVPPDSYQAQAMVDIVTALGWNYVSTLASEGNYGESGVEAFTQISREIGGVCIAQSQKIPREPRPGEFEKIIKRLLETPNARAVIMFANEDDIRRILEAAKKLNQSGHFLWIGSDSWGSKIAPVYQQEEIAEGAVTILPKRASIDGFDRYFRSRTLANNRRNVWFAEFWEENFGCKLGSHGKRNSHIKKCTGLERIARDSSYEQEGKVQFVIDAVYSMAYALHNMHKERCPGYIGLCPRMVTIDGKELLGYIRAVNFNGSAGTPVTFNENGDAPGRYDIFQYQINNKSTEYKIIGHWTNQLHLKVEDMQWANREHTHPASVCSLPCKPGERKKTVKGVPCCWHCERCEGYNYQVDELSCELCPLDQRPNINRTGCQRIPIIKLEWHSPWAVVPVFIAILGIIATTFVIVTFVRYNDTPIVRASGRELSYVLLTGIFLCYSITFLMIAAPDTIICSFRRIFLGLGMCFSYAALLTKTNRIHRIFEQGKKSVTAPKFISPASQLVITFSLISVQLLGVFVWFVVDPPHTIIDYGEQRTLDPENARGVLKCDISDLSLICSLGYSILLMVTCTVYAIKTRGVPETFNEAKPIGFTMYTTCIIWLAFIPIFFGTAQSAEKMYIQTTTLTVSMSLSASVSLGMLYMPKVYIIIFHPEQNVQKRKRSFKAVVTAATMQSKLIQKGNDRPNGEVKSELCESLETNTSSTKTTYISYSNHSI
row,SMILES,outcome
1,COc1ccccc1C1=Nn2c(nnc2C2CCCCC2)SC1,inactive; 0
2,Cc1ccccc1C(=O)NC(=S)Nc1ccc(Oc2ccc(Cl)cc2)cc1,inactive; 4
3,Cc1ccc(C)c(N=C2CCCN2Cc2ccccc2)c1C#N,inactive; 0
4,Cc1[nH]n(-c2ccc(Cl)cc2)c(=O)c1/C=N/c1nnc(-c2ccccc2)s1,inactive; 0
5,N#C/C(=C/C=C/c1ccccc1)C(=O)Nc1ccccc1,inactive; 0
6,Cc1ccc(N=C2CCCN2Cc2ccccc2)c(C#N)c1,inactive; 0
7,Cc1cccc(C(=O)NC(=S)NNC(=O)c2ccccc2Cl)c1,active; 1
8,CCC1c2ccc(C)n2CCN1C(=O)Nc1ccccc1C(=O)OC (stereo unspecified),active; 2
9,O=c1c2cc(Br)ccc2nc(-c2cccc(C(F)(F)F)c2)n1O,active; 1
10,CCOC(=O)c1ccccc1NC(=O)CSc1nnc(COc2ccccc2C)n1C,inactive; 0
11,c1ccc(Cc2nnc(-c3ccccc3)o2)cc1,active; -1
12,c1cc2c(cc1C1=Nn3c(nnc3C3CCCCC3)SC1)OCO2,inactive; 0
13,Cc1ccc(C)c(NC(=S)NNC(=O)c2csc3c2CCC(C)C3)c1 (stereo unspecified),inactive; 0
14,O=C(c1cc2nc(-c3ccccc3)cc(-c3ccccc3)n2n1)N1CCN(C(=O)c2ccco2)CC1,inactive; 0
15,O=C(Nc1ccc2[nH]c(=S)sc2c1)c1ccccc1,inactive; 0
16,O=C(Nc1nnc(-c2ccc(Cl)cc2)o1)c1nc2ccccc2s1,inactive; 0
17,CCCn1c(=O)c2ccccc2n2c(SCc3nc4ccccc4s3)nnc12,inactive; 0
18,COc1ccc(-c2nnc(NC(=O)c3ccc(F)cc3)o2)cc1,inactive; 0
19,CC(=O)c1c(N2CCCC2)[nH]c(-c2ccccc2)nc1=S,active; 2
20,O=C(NC(Nc1nc2ccc([N+](=O)[O-])cc2s1)(C(F)(F)F)C(F)(F)F)c1ccccc1Cl,active; -1
21,CCCc1cc(-c2n[nH]c(=S)n2Cc2ccccc2)cs1,active; -1
22,COC(=O)c1ccccc1NC(=S)NC(=O)COc1ccccc1,inactive; 0
23,CCOc1ccc(-c2nc(-c3ccncc3)no2)cc1OCC,inactive; 0
24,Cc1cc(C)c2nc(NC(=O)c3cc(C)on3)sc2c1,inactive; 0

row,SMILES,outcome
1,O=C(NC(=S)N1CCN(c2ccc([N+](=O)[O-])cc2)CC1)c1ccc(F)cc1,inactive; 0
2,CCCOC(=S)NC(=O)c1sc2ccccc2c1Cl,inactive; 0
3,O=C(NC(=S)N1CCN(Cc2ccccc2)CC1)c1ccccc1,inactive; 0
4,O=C(NNC(=S)Nc1cccc2ccccc12)c1cccc(Br)c1,inactive; 0
5,CC(Oc1ccc(Cl)cc1Cl)C(=O)NC(=S)N1CCc2ccccc21 (stereo unspecified),inactive; 0
6,COc1ccccc1C(=O)NC(=S)NNC(=O)c1sc2ccccc2c1Cl,inactive; 3
7,Cc1onc(-c2ccccc2)c1C(=O)NNC(=S)NC(=O)c1ccc(Br)cc1,active; 1
8,CC12CC3CC(C)(C1)CC(C(=O)NC(=S)N1CCCCC1)(C3)C2,inactive; 0
9,COC(=O)c1ccccc1NC(=S)NC(=O)COc1ccc(C)cc1,inactive; 0
10,CCOC(=O)Cc1csc(NC(=S)NC(=O)c2ccccc2C)n1,inactive; 0
11,C=CCN(CC=C)C(=S)NC(=O)c1ccc(OC)c(Br)c1,inactive; 0
12,O=C(NC(=S)N1CCCc2ccccc21)c1ccc(Cl)cc1,inactive; 0
13,CCc1cccc(NC(=O)CSC2=NS(=O)(=O)c3ccccc32)c1,inactive; 0
14,O=C(NC(=S)Nc1ccc(N2CCOCC2)c(Cl)c1)c1cncc(Br)c1,inactive; 0
15,FC(F)(F)c1cccc(NC(=S)NC2CCCC2)c1,active; -1
16,CCOc1ccc2nc(/N=C/c3c(C)[nH]n(-c4ccc(C)cc4)c3=O)sc2c1,inactive; 0
17,Cc1sc2nc(C(C)C)nc(SCC(=O)NCc3ccco3)c2c1C,inactive; 0
18,COc1ccc(CCNC(=O)CSc2nnc(-c3ccc(F)cc3)c3ccccc23)cc1OC,inactive; 0
19,O=C(Nc1nc(-c2ccccc2)c(-c2ccccc2)o1)c1ccc(F)cc1,inactive; 0
20,O=C(NC(=S)NCCc1ccccc1)c1ccccc1,inactive; 0
21,COC(=O)CSc1nc2ncccc2[nH]1,inactive; 0
22,O=c1c2ccccc2nc(-c2cccc(Cl)c2)n1O,inactive; 0
23,COc1ccccc1/C=C/C(=O)NC(=S)N(C)C1CCCCC1,inactive; 0
24,CC1(C)Cc2c(sc3[nH]c(=S)n(Cc4ccco4)c(=O)c23)CO1,inactive; 0

row,SMILES,outcome
1,O=C1NC(=S)S/C1=C\c1ccc(SCc2ccccc2)o1,inactive; 0
2,O=C(NC(=S)N1CCCc2ccccc21)c1ccc(Br)cc1,inactive; 0
3,Cc1ccc2c(Cl)cc(Cl)c(OCC(=O)NCc3ccco3)c2n1,inactive; 0
4,COc1ccc(NC(=O)C(=O)NNC(=O)c2cccs2)c(OC)c1,inactive; 0
5,O=C1c2ccccc2NC(c2ccc(-c3ccc(Br)cc3)o2)N1O (stereo unspecified),inactive; 0
6,FC(F)(F)Oc1ccc(NC(=S)NCc2ccccc2)cc1,inactive; 4
7,Cc1cccc(C(=O)NC(=S)Nc2ccccc2C(F)(F)F)c1,inactive; 0
8,COC(=O)c1ccc(NS(=O)(=O)c2ccc(SC)cc2)cc1,inactive; 0
9,Cc1ccc(C(=O)NNC(=S)NC(=O)c2ccc(Cl)cc2)cc1,inactive; 4
10,C=CCCCCCCCCc1nc(=S)[nH][nH]1,inactive; 0
11,O=C(N/N=C/c1ccccn1)c1ccc(Br)cc1,inactive; 0
12,CCOc1ccc(-c2nc(-c3ccc(OC)c(OC)c3)no2)cc1OCC,inactive; 0
13,Cc1ccc(C)c(NC(=S)NNC(=O)c2cc3c(s2)CCC(C)C3)c1 (stereo unspecified),inactive; 0
14,S=C(Nc1ccc(Oc2ccccc2)cc1)NC1CCCC1,active; 2
15,Cc1ccccc1C(=O)NC(=S)NCCc1ccccc1,active; -1
16,Cc1ccc(-c2csc3ncnc(N4CCN(C(=O)c5ccccc5)CC4)c23)cc1,inactive; 0
17,COC(=O)c1ccccc1NC(=S)NC(=O)c1ccc(C)cc1,inactive; 0
18,O=C1OCCC1Sc1nc2cc(Cl)ccc2n1Cc1ccccc1 (stereo unspecified),active; 2
19,S=c1[nH]cnc2scc(-c3ccccc3)c12,inactive; 0
20,O=C1c2ccccc2NC(c2ccc(-c3cccc(Cl)c3)o2)N1O (stereo unspecified),inactive; 0
21,CC1=NCCN1S(=O)(=O)c1cc(Cl)ccc1Cl,inactive; 0
22,COCCNC(=O)CCCCCn1c(=S)[nH]c2ccccc2c1=O,inactive; 0
23,CCOC(=O)c1ccccc1NC(=O)CSc1nnc(Cc2cccn2C)n1-c1ccc(C)cc1,inactive; 0
24,O=C(c1ccco1)N1CCN(c2ncnc3scc(-c4cccs4)c23)CC1,active; 2

row,SMILES,outcome
1,O=C(NNC(=O)c1cccs1)Nc1cccc(Cl)c1,inactive; 0
2,O=C(COc1ccccc1)NNC(=S)NC(=O)c1ccc(Cl)cc1Cl,active; 1
3,O=c1c(-c2ccccc2)nc(-c2ccccc2)cn1O,inactive; 0
4,CCn1c(=O)c(C(=O)NCCCO)c(O)c2ccccc21,active; 2
5,CC(=O)c1cccc(NC(=S)NC(=O)c2cccc(Cl)c2)c1,inactive; 0
6,O=C(CC(O)(C(F)(F)F)C(F)(F)F)Nc1ccc(Cl)c(Cl)c1,active; 1
7,Cc1ccc(C)c(NC(=S)NNC(=O)c2csc3c2CCCC3)c1,inactive; 0
8,CCCOc1ccc(C(=O)NNC(=S)NC(=O)CC)cc1,inactive; 0
9,Cc1cccc(N2C(=O)CS/C2=N\NC(=O)c2ccc(Cl)cc2)c1C,active; 2
10,CCC(Sc1ccc2nnc(-c3ccc(F)cc3)n2n1)C(=O)OC (stereo unspecified),inactive; 0
11,Cc1sc2nc(C(C)C)nc(SCC(=O)N3c4ccccc4CC3C)c2c1C (stereo unspecified),inactive; 0
12,C=CCNC(=S)Nc1nc2c(cc1C(=O)OCC)CCCC2,active; 2
13,FC(F)(F)c1cccc(NC(=S)NCc2ccccc2)c1,inactive; 4
14,CCCCOC(=O)c1ccc(NC(=S)NC(=O)c2c(Cl)cnn2CC)cc1,inactive; 0
15,CC(=O)Nc1ccc(C(=O)CSc2nc3ccc(C)cc3[nH]2)cc1,inactive; 0
16,O=C(COc1ccccc1)NC(=S)N1CCc2ccccc21,inactive; 0
17,CCc1nc(N2CCOCC2)c(C#N)c2c1CCCC2,active; 2
18,COC(=O)C(C)N(C(=O)c1cccc2ccccc12)c1c(C)cccc1C (stereo unspecified),inactive; 0
19,COc1ccc(NC(=S)Nc2ccc(OCc3ccccc3)cc2)cc1OC,inactive; 0
20,Cn1c(=O)c2c(nc(-n3ccnc3)n2Cc2ccccc2)n(C)c1=O,inactive; 0
21,CCCN(CCC)C(=S)NC(=O)c1ccc(-c2ccccc2)cc1,inactive; 0
22,C=CCN(CC=C)C(=S)NC(=O)c1ccc([N+](=O)[O-])cc1,inactive; 0
23,COc1ccc(C2=Nn3c(nnc3C3CCCCC3)SC2)cc1OC,active; 2
24,O=C(NN=c1c(=O)c2ccccc2c1=O)c1ccccc1,inactive; 0

row,SMILES,outcome
1,COc1ccc(C(=O)NC(=S)N(Cc2ccccc2)Cc2ccccc2)cc1,inactive; 0
2,CCCN(CCC)C(=S)NC(=O)c1ccc(Cl)cc1Cl,inactive; 0
3,O=C(c1cc(-c2ccccc2)on1)N1CCCC1,inactive; 0
4,CCn1c(O)c(N=NC(=O)CNc2cccc(C)c2)c2ccccc21,inactive; 0
5,COc1ccc(CN(CCC#N)C(=S)NC(=O)c2ccccc2)cc1,inactive; 0
6,O=c1c2ccccc2[nH]c(=S)n1CCCN1CCN(C2CCCCC2)CC1,inactive; 0
7,O=C(NCc1ccccc1)c1ccc2c(=O)n(CCCN3CCCC3=O)c(=S)[nH]c2c1,active; -1
8,COc1ccc2nc(/N=C/c3c(C)[nH]n(-c4ccc(C)cc4C)c3=O)sc2c1,inactive; 2
9,S=C(Nc1ccccc1Cl)Nc1ccc(Cl)cc1Cl,inactive; 0
10,O=C(NC(=S)N(Cc1ccccc1)Cc1ccccc1)c1ccccc1F,inactive; 0
11,C/C(=N\NC(=O)c1ccccc1O)c1ccc(Br)s1,inactive; 0
12,O=C(N/N=C\c1cc(Br)c(Br)o1)c1cncc(Br)c1,inactive; 0
13,COc1cc(/C=C2\S/C(=N/S(=O)(=O)c3ccc(C)cc3)NC2=O)c([N+](=O)[O-])cc1OC,active; 2
14,Cc1[nH]n2c(=O)cc(C(C)(C)C)nc2c1-c1ccccc1,inactive; 0
15,COc1ccccc1C(=O)N1c2ccccc2Sc2ccccc21,inactive; 0
16,CCC1CCCCN1C(=S)NC(=O)c1ccc([N+](=O)[O-])cc1 (stereo unspecified),inactive; 0
17,CC(C)(C)NC(=O)C(c1ccncc1)N(C(=O)c1csnn1)c1ccccc1 (stereo unspecified),active; -1
18,CCc1cc2cccc(C)c2nc1SCC(=O)c1ccc(NC(C)=O)cc1,inactive; 0
19,Cc1cc([N+](=O)[O-])ccc1-c1ccc(C2Nc3ccccc3C(=O)N2O)o1 (stereo unspecified),active; 2
20,COC(=O)c1ccc(CSc2ccc3nnc(-c4ccccc4)n3n2)o1,active; 2
